Tests used:
[1] = target: Flt3 (Homo sapiens, UniProt P36888); assay: KinaseProfiler kinase activity assay; type: biochemical
[2] = target: human topo IIβ (Homo sapiens, UniProt Q02880); assay: Human topo IIβ-mediated decatenation assay; type: biochemical
[3] = target: DNA-PK (Homo sapiens, UniProt P78527); assay: KinaseProfiler kinase activity assay; type: biochemical
Procedure, shortened: (§1)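 Radiometric activity assay with 10 µM test compound, added first from a 50× stock in 100 % DMSO, with no compound–kinase pre-incubation. Full activity came from 2 % DMSO wells without compound. The 0 % baseline came from a reference inhibitor: KU55933 for ATM, PI-103 for DNA-PK.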

[4] = target: T1, human topo IIα (Homo sapiens, UniProt P11388); assay: Human topo IIα competitive cleavage assay; type: biochemical; settings: in the presence of 50 μM etoposide
[5] = target: CDK1/cyclinB (Homo sapiens, UniProt P06493); assay: KinaseProfiler kinase activity assay; type: biochemical
Procedure, shortened: (§2)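 Radiometric kinase activity assay. Test compound was made as a 50× stock in 100 % DMSO and added first to 10 µM, with no pre-incubation before reaction start. Kinase was prepared in 20 mM MOPS, 1 mM EDTA, 0.01 % Brij-35, 5 % glycerol, 0.1 % β-mercaptoethanol, 1 mg/mL BSA. Full-activity wells had 2 % DMSO without compound. Blank wells with staurosporine set 0 % activity.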

[6] = target: T1, human topo IIα; assay: Human topoisomerase IIα-mediated cleavage assay; type: biochemical; settings: 7.8-125 μM
[7] = target: EGFR (Homo sapiens, UniProt P00533); assay: KinaseProfiler kinase activity assay; type: biochemical
Procedure, shortened: as §2

[8] = system: panel of 20 human protein kinases; assay: KinaseProfiler, whole panel; type: biochemical; settings: 10 µM
[9] = system: NCI-60 human cancer cell lines; assay: NCI-60 screening, whole panel; type: cell-based; settings: 10 µM
[10] = target: Flt1 (Homo sapiens, UniProt P17948); assay: KinaseProfiler kinase activity assay; type: biochemical
[11] = target: MEKK3 (Homo sapiens, UniProt Q99759); assay: KinaseProfiler kinase activity assay; type: biochemical
Procedure, shortened: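 Kinase was prepared in 50 mM HEPES, 1 mM EDTA, 10 mM DTT, 0.01 % Brij-35. Activity was measured radiometrically with 10 µM test compound added first from a 50× DMSO stock, without pre-incubation. Activity is expressed relative to 2 % DMSO control wells (100 %) and staurosporine blank wells (0 %).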

[12] = target: IGF-1R (Homo sapiens, UniProt P08069); assay: KinaseProfiler kinase activity assay; type: biochemical
[13] = target: PDGFRα (Homo sapiens, UniProt P16234); assay: KinaseProfiler kinase activity assay; type: biochemical
Procedure, shortened: as §2

[14] = target: ATPase domain of topo IIα (Homo sapiens, UniProt P11388); assay: 1H STD NMR experiments; type: binding; settings: protein:ligand ratio 1:100
Procedure, shortened: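 Runs were at 600 MHz, 25 °C, with a 100 ms T₁ρ filter. On-resonance saturation was at −0.727 ppm and off-resonance at 30 ppm. Saturation was 0.5 or 1 s depending on compound, with relaxation delay 4 or 1.5 s. Epitope maps come from STD amplification factors.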

[15] = target: Fms (Homo sapiens, UniProt P07333); assay: KinaseProfiler kinase activity assay; type: biochemical
[16] = target: PKA (Homo sapiens, UniProt P17612); assay: KinaseProfiler kinase activity assay; type: biochemical
Procedure, shortened: as §2

[17] = target: FGFR1 (Homo sapiens, UniProt P11362); assay: KinaseProfiler kinase activity assay; type: biochemical
Procedure, shortened: as §2

[18] = target: human topo II (Homo sapiens, UniProt P11388); assay: Competitive ATPase assay; type: biochemical; settings: IC50 versus ATP concentration
Procedure, shortened: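 NADH-coupled ATPase (pyruvate kinase/lactate dehydrogenase, phosphoenolpyruvate) with human topo II at 14 nM final and linear pBR322. Buffer was 20 mM Tris-HCl, 5 mM Mg acetate, 125 mM K acetate, 2 mM DTT, pH 7.9. Compound in DMSO went in before enzyme, then a 10–15 min OD340 pre-run. ATP was added at varying concentrations and OD340 followed for up to 30 min at 37 °C, in duplicate. Hydrolysis rates vs ATP gave IC50 at each ATP level.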

[19] = target: ATM (Homo sapiens, UniProt Q13315); assay: KinaseProfiler kinase activity assay; type: biochemical
Procedure, shortened: as §1

[20] = system: wheatgerm topo I; assay: Wheatgerm topo I unwinding assay; type: biochemical, wheat germ; settings: 7.8, 15.6, 31.25, 125 μM
Procedure, shortened: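 Wheat germ topo I plasmid unwinding run in duplicate at 7.8, 15.6, 31.25 and 125 µM test compound, with the intercalator m-AMSA as positive control.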

[21] = target: PKBα (Homo sapiens, UniProt P31749); assay: KinaseProfiler kinase activity assay; type: biochemical
Procedure, shortened: as §2

[22] = target: cKit (Homo sapiens, UniProt P10721); assay: KinaseProfiler kinase activity assay; type: biochemical
Procedure, shortened: as §2

[23] = target: Ret (Homo sapiens, UniProt P07949); assay: KinaseProfiler kinase activity assay; type: biochemical
Procedure, shortened: as §2

[24] = target: JAK2 (Homo sapiens, UniProt O60674); assay: KinaseProfiler kinase activity assay; type: biochemical
[25] = target: Src(1-530) (Homo sapiens, UniProt P12931); assay: KinaseProfiler kinase activity assay; type: biochemical
Procedure, shortened: as §2

[26] = target: B-Raf (Homo sapiens, UniProt P15056); assay: KinaseProfiler kinase activity assay; type: biochemical
Procedure, shortened: (§3)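 Radiometric kinase assay of test compound at 10 µM, added first from a 50× DMSO stock with no pre-incubation. Kinase was diluted in 45 mM TRIS, 0.4 mM EGTA, 18 mM DTT, 0.02 % Triton X-100, 1 mM sodium orthovanadate, 1 mM β-glycerophosphate, 2 % glycerol. Solvent wells (2 % DMSO) gave 100 % activity. Staurosporine blank wells defined 0 % activity.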

[27] = Solubility as observed during preparation for assays; type: physicochemical
[28] = target: c-RAF (Homo sapiens, UniProt P04049); assay: KinaseProfiler kinase activity assay; type: biochemical
Procedure, shortened: as §3

[29] = target: FGFR3 (Homo sapiens, UniProt P22607); assay: KinaseProfiler kinase activity assay; type: biochemical
Procedure, shortened: as §2

T1 sequence (P11388 whole entry): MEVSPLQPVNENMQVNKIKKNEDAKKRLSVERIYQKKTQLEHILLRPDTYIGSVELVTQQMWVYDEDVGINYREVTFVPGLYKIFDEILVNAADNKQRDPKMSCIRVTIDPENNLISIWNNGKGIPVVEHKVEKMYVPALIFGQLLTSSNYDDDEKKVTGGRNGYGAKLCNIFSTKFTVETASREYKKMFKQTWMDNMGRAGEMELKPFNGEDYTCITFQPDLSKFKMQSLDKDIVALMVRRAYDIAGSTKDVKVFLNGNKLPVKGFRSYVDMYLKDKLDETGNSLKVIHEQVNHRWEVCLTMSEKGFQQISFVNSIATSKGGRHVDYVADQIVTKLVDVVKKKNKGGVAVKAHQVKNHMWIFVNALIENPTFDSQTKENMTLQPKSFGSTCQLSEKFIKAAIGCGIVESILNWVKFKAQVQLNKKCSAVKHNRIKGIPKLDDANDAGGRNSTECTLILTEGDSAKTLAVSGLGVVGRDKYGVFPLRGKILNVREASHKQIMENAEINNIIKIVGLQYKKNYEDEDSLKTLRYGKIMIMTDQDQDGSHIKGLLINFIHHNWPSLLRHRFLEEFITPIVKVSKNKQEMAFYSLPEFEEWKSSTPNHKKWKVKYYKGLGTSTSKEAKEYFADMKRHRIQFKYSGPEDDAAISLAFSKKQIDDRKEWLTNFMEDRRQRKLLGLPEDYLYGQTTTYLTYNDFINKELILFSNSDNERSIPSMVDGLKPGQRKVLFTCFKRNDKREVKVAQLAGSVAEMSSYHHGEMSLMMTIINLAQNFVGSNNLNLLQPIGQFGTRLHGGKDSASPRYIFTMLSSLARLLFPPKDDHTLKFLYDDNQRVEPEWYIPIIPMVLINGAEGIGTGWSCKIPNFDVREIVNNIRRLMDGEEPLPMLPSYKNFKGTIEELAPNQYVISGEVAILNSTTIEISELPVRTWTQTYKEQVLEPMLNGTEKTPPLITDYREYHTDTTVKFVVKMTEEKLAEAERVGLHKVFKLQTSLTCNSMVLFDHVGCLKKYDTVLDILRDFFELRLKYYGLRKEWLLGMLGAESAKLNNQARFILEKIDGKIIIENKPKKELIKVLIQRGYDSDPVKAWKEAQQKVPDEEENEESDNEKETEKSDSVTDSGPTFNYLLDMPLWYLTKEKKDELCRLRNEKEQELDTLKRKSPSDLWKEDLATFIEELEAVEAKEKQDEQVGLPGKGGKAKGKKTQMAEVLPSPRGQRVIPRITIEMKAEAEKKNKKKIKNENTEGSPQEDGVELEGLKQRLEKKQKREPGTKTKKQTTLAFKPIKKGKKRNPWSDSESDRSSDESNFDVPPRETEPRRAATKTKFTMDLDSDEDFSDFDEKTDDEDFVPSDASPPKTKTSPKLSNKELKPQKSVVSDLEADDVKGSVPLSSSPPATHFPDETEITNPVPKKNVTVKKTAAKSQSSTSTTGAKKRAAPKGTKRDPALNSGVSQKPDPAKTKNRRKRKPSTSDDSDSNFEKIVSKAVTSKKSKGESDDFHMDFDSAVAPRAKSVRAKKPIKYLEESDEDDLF
Chain of Flt3 (P36888 27-993): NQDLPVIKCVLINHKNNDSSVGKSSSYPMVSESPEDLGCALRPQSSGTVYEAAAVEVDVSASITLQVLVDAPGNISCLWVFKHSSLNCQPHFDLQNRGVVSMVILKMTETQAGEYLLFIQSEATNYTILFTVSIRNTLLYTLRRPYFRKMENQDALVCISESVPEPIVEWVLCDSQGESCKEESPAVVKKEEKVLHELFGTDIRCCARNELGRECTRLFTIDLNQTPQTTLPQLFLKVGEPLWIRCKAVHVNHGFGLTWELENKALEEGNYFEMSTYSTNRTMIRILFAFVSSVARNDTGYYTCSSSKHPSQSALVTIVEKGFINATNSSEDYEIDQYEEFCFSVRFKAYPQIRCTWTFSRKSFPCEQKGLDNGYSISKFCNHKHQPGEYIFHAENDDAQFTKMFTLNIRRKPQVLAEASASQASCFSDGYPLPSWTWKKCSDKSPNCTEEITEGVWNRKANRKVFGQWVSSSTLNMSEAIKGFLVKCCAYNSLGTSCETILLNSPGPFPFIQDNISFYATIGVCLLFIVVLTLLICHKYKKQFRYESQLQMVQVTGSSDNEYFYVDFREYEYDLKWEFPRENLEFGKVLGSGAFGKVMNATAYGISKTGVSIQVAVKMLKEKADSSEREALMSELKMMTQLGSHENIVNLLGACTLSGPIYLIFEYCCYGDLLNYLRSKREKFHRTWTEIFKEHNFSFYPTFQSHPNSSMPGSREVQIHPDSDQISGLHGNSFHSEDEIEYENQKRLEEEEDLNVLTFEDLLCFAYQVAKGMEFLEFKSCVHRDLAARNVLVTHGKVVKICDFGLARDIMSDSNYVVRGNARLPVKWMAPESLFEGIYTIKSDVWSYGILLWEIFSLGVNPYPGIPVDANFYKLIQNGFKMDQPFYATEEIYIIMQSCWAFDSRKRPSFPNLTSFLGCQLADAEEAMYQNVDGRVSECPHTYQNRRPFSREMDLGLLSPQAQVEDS
Chain of JAK2 (O60674 whole entry): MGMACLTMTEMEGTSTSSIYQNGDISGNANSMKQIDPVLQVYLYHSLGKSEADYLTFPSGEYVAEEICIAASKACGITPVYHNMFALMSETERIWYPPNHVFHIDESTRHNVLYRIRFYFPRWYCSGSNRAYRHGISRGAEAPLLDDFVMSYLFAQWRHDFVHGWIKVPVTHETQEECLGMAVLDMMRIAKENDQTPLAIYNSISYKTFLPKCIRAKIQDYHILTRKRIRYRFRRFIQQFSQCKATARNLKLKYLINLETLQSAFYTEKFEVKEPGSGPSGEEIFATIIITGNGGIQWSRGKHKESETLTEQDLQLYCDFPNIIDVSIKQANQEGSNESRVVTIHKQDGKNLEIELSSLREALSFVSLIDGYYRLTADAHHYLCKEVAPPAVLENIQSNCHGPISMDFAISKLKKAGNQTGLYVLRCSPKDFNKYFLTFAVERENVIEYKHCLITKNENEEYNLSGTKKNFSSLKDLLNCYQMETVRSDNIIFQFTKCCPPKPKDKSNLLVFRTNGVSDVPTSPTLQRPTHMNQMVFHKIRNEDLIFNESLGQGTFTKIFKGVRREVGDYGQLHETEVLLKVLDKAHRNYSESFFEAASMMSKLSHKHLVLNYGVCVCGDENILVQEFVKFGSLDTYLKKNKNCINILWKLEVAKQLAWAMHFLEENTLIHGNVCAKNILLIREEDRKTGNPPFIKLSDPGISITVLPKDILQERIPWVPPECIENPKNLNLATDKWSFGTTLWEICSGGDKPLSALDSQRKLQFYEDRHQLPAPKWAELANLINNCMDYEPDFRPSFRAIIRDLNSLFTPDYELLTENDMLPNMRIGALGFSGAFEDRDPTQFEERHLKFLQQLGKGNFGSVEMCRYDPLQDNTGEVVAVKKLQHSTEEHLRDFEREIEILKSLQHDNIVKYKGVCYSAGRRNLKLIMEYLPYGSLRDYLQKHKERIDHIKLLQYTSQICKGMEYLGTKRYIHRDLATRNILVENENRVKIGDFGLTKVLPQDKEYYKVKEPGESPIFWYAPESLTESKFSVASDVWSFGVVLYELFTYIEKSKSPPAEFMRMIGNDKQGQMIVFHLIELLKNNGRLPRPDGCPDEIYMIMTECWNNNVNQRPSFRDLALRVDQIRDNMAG
Chain of human topo II (P11388 whole entry): as the sequence (P11388 whole entry) above
Chain of Fms (P07333 20-972): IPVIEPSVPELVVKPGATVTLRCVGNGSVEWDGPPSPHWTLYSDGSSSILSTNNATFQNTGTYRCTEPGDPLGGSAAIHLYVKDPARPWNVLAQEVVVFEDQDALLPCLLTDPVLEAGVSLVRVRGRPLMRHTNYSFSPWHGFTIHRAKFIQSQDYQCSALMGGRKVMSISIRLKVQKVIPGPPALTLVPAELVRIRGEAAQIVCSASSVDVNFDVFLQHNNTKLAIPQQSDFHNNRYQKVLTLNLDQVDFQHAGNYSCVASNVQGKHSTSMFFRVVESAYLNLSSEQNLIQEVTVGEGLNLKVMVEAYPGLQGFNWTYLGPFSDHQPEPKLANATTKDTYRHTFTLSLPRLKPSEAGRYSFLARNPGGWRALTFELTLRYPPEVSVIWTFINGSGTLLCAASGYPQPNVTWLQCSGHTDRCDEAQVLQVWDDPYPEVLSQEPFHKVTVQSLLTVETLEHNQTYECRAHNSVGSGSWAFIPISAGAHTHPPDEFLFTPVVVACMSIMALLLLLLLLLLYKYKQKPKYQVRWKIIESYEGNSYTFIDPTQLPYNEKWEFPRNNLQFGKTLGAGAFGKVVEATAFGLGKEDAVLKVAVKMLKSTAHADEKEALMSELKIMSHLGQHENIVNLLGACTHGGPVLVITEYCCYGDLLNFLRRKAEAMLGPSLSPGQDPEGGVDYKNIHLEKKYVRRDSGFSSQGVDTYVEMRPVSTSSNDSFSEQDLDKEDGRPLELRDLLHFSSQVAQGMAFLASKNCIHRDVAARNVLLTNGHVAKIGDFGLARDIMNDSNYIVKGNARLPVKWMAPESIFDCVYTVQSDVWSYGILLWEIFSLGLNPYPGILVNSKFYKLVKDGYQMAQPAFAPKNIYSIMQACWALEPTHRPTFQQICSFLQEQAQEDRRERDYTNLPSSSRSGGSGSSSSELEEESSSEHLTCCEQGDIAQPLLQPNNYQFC
Chain of PKBα (P31749 whole entry): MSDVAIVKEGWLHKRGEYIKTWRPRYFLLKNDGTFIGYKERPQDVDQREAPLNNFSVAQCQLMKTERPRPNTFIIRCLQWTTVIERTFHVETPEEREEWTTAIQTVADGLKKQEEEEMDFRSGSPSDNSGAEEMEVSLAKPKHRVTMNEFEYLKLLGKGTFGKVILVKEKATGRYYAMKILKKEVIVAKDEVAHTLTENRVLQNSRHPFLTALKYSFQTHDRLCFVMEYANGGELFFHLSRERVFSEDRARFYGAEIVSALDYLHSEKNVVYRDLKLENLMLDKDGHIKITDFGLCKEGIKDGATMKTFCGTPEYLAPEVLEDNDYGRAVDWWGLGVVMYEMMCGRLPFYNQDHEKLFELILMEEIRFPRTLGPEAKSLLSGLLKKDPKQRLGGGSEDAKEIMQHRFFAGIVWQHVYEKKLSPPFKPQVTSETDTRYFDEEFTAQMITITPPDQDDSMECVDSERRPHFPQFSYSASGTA

O=c1nc(SCc2cc(F)cc(C(F)(F)F)c2)nc(SCc2ccc3sccc3c2)[nH]1 [Compound 24, 6-((Benzo[b]thiophen-5-ylmethyl)thio)−4-((3-fluoro-5-(trifluoromethyl)benzyl)thio)−1,3,5-triazin-2(1H)-one]
activity at 10 µM [1]: 93%
IC50 [2]: 9.9 ± 0.4 µM
activity at 10 µM [3]: 83%
linear product in the competitive cleavage assay (in words) [4]: appeared to reduce the linear product of the etoposide-topoIIα cleavage complex at lower concentrations
activity at 10 µM [5]: 124%
linear plasmid in the cleavage assay (in words) [6]: a low level of linear plasmid was detected at 15.6 μM and above
activity at 10 µM [7]: 100%
inhibition of the panel of 20 human protein kinases (in words) [8]: no significant inhibitory effect was observed
cytotoxic activity in NCI-60 (in words) [9]: marginal cytotoxicity in several leukemia cell lines
activity at 10 µM [10]: 93%
activity at 10 µM [11]: 87%
activity at 10 µM [12]: 92%
activity at 10 µM [13]: 106%
interaction with the ATPase domain of topo IIα by STD NMR (in words) [14]: confirmed the interaction
activity at 10 µM [15]: 77%
activity at 10 µM [16]: 86%
activity at 10 µM [17]: 90%
mode of inhibition with respect to ATP (in words) [18]: no noticeable decrease in IC50 values
activity at 10 µM [19]: 86%
unwinding / intercalation (in words) [20]: inhibitors rather than intercalators
activity at 10 µM [21]: 105%
activity at 10 µM [22]: 99%
activity at 10 µM [23]: 91%
activity at 10 µM [24]: 107%
activity at 10 µM [25]: 127%
activity at 10 µM [26]: 93%
solubility (in words) [27]: more soluble compared to the benzyl-substituted analogues
activity at 10 µM [28]: 110%
activity at 10 µM [29]: 92%
